Assay results reported in ChEMBL document CHEMBL5532695, “4-Trifluoromethyl bithiazoles as broad-spectrum antimicrobial agents for virus-related bacterial infections or co-infections” (RSC Med Chem, 2024).
Active and inactive are the calls of the source. The calls are words filed in the database; no cut-off is given here.

How the values were obtained:
[1] = target: Phosphatidylinositol 4-kinase beta (Homo sapiens, UniProt Q9UBF8); assay: Inhibition of recombinant full length his tagged PI4KB (unknown origin) incubated for 10 mins in presence of ATP by ADP-glo kinase assay
Phosphatidylinositol 4-kinase beta, sequence (Q9UBF8 whole entry): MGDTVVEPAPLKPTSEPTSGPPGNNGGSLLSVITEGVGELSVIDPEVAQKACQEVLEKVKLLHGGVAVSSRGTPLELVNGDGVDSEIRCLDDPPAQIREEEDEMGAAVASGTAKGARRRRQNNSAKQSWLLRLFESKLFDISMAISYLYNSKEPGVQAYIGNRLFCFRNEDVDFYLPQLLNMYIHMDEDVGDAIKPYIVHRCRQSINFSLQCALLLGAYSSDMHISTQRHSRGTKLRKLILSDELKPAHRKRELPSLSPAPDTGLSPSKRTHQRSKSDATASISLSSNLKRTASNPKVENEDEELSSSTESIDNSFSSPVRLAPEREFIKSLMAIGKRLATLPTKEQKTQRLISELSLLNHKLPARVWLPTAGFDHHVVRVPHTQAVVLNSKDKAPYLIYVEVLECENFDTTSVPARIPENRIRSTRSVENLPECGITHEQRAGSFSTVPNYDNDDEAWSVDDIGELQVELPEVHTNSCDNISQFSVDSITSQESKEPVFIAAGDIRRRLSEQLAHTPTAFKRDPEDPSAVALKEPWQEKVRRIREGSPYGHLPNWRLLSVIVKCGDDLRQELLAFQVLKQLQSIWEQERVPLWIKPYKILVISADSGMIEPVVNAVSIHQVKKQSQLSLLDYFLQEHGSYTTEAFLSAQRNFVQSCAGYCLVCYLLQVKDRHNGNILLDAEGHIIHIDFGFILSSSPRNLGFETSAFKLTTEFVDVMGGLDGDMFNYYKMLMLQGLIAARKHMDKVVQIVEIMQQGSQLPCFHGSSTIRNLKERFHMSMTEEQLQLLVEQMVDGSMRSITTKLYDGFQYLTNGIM

[2] = Cytotoxicity against human HeLa cells assessed as reduction in cell viability by MTT assay; format: toxicity, cell-based
How it was run: (§1)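 MTT viability on HeLa or VeroE6 cells, run in parallel with the antiviral assays. CC50 from variable-slope sigmoidal dose–response regression.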

[3] = Cytotoxicity against african green monkey Vero E6 cells assessed as reduction in cell viability by MTT assay; format: toxicity, cell-based; settings: chlorocebus sabaeus, Vero E6 cells (Vero C1008); how it was run: as §1
Bacillus subtilis [4] = assay: Antibacterial activity against Bacillus subtilis ATCC 6633 assessed as reduction in microbial growth measured after 18 hrs by CLSI based broth microdilution method; format: functional
How it was run: (§2)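 MIC by CLSI broth microdilution in Mueller–Hinton medium, triplicate. Inoculum 5 × 10^4 CFU per well. Compounds taken up in DMSO (50 mg mL−1 stock) and diluted in medium. Read after 18 h at 35 ± 2 °C.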

Enterococcus faecalis [5] = assay: Antibacterial activity against Enterococcus faecalis ATCC 29212 assessed as reduction in microbial growth measured after 18 hrs by CLSI based broth microdilution method; format: functional; how it was run: as §2
Streptococcus pyogenes [6] = assay: Antibacterial activity against Streptococcus pyogenes ATCC 12344 assessed as reduction in microbial growth measured after 18 hrs by CLSI based broth microdilution method; format: functional; how it was run: as §2
Staphylococcus aureus [7] = assay: Antibacterial activity against Staphylococcus aureus ATCC 25923 assessed as reduction in microbial growth measured after 18 hrs by CLSI based broth microdilution method; format: functional; how it was run: as §2
Escherichia coli [8] = assay: Synergistic antibacterial activity against Escherichia coli CCUGT incubated for 18 to 24 hrs in presence of colistin by broth microdilution method; format: functional; settings: time 18-24 hrs
Klebsiella pneumoniae = assay: Synergistic antibacterial activity against Klebsiella pneumoniae ATCC 13833 incubated for 18 to 24 hrs in presence of colistin by broth microdilution method; format: functional; settings: time 18-24 hrs
Acinetobacter baumannii [9] = assay: Synergistic antibacterial activity against Acinetobacter baumannii ATCC 17978 incubated for 18 to 24 hrs in presence of colistin by broth microdilution method; format: functional; settings: time 18-24 hrs
Pseudomonas aeruginosa [10] = assay: Synergistic antibacterial activity against Pseudomonas aeruginosa ATCC 27853 incubated for 18 to 24 hrs in presence of colistin by broth microdilution method; format: functional; settings: time 18-24 hrs
Escherichia coli [11] = assay: Synergistic antibacterial activity against colistin resistant mcr-positive Escherichia coli SI-63 incubated for 18 to 24 hrs in presence of colistin by broth microdilution method; format: functional; settings: time 18-24 hrs
How it was run: (§3)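 Minimum antibacterial concentration (MAC) by broth microdilution in Mueller–Hinton medium with a fixed subinhibitory colistin concentration of 2 μg mL−1 against colistin-resistant Gram-negative clinical isolates; inoculum 5 × 10^4 CFU per well, 35 ± 2 °C; triplicate.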

Acinetobacter baumannii [12] = assay: Synergistic antibacterial activity against colistin/carbapenem resistant MDR Acinetobacter baumannii N50 incubated for 18 to 24 hrs in presence of colistin by broth microdilution method; format: functional; settings: time 18-24 hrs; how it was run: as §3
Pseudomonas aeruginosa [13] = assay: Synergistic antibacterial activity against colistin resistant MDR Pseudomonas aeruginosa SI-270 incubated for 18 to 24 hrs in presence of colistin by broth microdilution method; format: functional; settings: time 18-24 hrs; how it was run: as §3
rhinovirus A16 [14] = assay: Antiviral activity against hRVA16 infected in human HeLa cells assessed as effect on RNA intracellular level at 5 uM pretreated for 1 hrs before infection and measured after 1 to 6 hrs post infection by time of addition assay; format: functional, organism-based; settings: time 2-7 hrs
How it was run: (§4)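 Time of addition: HeLa cells infected with RVA16 at MOI 0.1. Compound at 5 μM added 1 h before, during, or 1, 2, 4 or 6 h after infection. At 24 h, cells lysed and intracellular viral RNA measured by RV-specific qPCR; supernatant titrated on HeLa cells.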

rhinovirus A16 [15] = assay: Antiviral activity against hRVA16 infected in human HeLa cells assessed as effect on release of infectious virus at 5 uM measured after 24 hrs post infection by time of addition assay; format: functional, organism-based; how it was run: as §4
rhinovirus A16 [16] = assay: Antiviral activity against 7 times rupintrivir passaged resistance model of Human rhinovirus 16 infected in human HeLa cells assessed as inhibition of viral replication; format: functional, organism-based; settings: Rhinovirus A
How it was run: (§5)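 HeLa cells infected with RVA16 and serially passaged under compound, supernatants harvested at extensive CPE (3–6 dpi), clarified and titrated on HeLa; each passage used prior virus at MOI 0.01, drug concentration doubled when possible; after 7 passages RNA sequenced. Antiviral read-out: HeLa at 33 °C, 48 h, VP3 immunostaining with HRP secondary; EC50 from variable-slope sigmoidal fit.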

rhinovirus A16 [17] = assay: Antiviral activity against 7 times N-(4'-(Trifluoromethyl)-2-((3-(trifluoromethyl)phenyl)amino)-[4,5'-bithiazol]-2'-yl)benzamide passaged resistance model of Human rhinovirus 16 infected in human HeLa cells assessed as inhibition of viral replication; format: functional, organism-based; settings: Rhinovirus A; how it was run: as §5
rhinovirus A16 [18] = assay: microbe, parasite or virus in culture; settings: Rhinovirus A, HeLa, 48 h
enterovirus D68 = assay: microbe, parasite or virus in culture; settings: Enterovirus D, HeLa, 48 h
Zika virus = assay: microbe, parasite or virus in culture; settings: Vero C1008, 72 h
Bacillus subtilis [19] = assay: Bactericidal activity against Bacillus subtilis ATCC 6633 assessed as reduction in microbial growth measured after 18 hrs by CLSI based broth microdilution method; format: functional
How it was run: (§6)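 MBC by CLSI broth microdilution in Mueller–Hinton medium, triplicate. Inoculum 5 × 10^4 CFU per well. Read after 18 h at 35 ± 2 °C.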

Enterococcus faecalis [20] = assay: Bactericidal activity against Enterococcus faecalis ATCC 29212 assessed as reduction in microbial growth measured after 18 hrs by CLSI based broth microdilution method; format: functional; how it was run: as §6
Streptococcus pyogenes [21] = assay: Bactericidal activity against Streptococcus pyogenes ATCC 12344 assessed as reduction in microbial growth measured after 18 hrs by CLSI based broth microdilution method; format: functional; how it was run: as §6
Staphylococcus aureus [22] = assay: Bactericidal activity against Staphylococcus aureus ATCC 25923 assessed as reduction in microbial growth measured after 18 hrs by CLSI based broth microdilution method; format: functional; how it was run: as §6
Staphylococcus aureus [23] = assay: Antibacterial activity against methicillin-resistant Staphylococcus aureus ATCC 43300 assessed as reduction in microbial growth measured after 18 hrs by CLSI based broth microdilution method; format: functional
How it was run: (§7)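 Gram-positive clinical isolates; compounds dissolved in DMSO (50 mg mL−1 stock) and diluted in medium; MIC by CLSI broth microdilution in Mueller–Hinton medium, inoculum 5 × 10^4 CFU per well, read after 18 h at 35 ± 2 °C; triplicate.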

Staphylococcus aureus [24] = assay: Bactericidal activity against methicillin-resistant Staphylococcus aureus ATCC 43300 assessed as reduction in microbial growth measured after 18 hrs by CLSI based broth microdilution method; format: functional
Staphylococcus warneri [25] = assay: Antibacterial activity against oxacillin-resistant Staphylococcus warneri SI-5/2011 assessed as reduction in microbial growth measured after 18 hrs by CLSI based broth microdilution method; format: functional; how it was run: as §7
Staphylococcus warneri [26] = assay: Bactericidal activity against oxacillin-resistant Staphylococcus warneri SI-5/2011 assessed as reduction in microbial growth measured after 18 hrs by CLSI based broth microdilution method; format: functional
[27] = tested on: Staphylococcus haemolyticus; assay: Antibacterial activity against oxacillin-resistant Staphylococcus haemolyticus SI-6/2011 assessed as reduction in microbial growth measured after 18 hrs by CLSI based broth microdilution method; format: functional; how it was run: as §7
[28] = tested on: Staphylococcus haemolyticus; assay: Bactericidal activity against oxacillin-resistant Staphylococcus haemolyticus SI-6/2011 assessed as reduction in microbial growth measured after 18 hrs by CLSI based broth microdilution method; format: functional
[29] = tested on: Staphylococcus epidermidis; assay: Antibacterial activity against linezolid-resistant Staphylococcus epidermidis SI-1266 assessed as reduction in microbial growth measured after 18 hrs by CLSI based broth microdilution method; format: functional; how it was run: as §7
[30] = tested on: Staphylococcus epidermidis; assay: Bactericidal activity against linezolid-resistant Staphylococcus epidermidis SI-1266 assessed as reduction in microbial growth measured after 18 hrs by CLSI based broth microdilution method; format: functional
Enterococcus faecium [31] = assay: Antibacterial activity against Vancomycin/teicoplanin resistant Enterococcus faecium SI-759 assessed as reduction in microbial growth measured after 18 hrs by CLSI based broth microdilution method; format: functional; how it was run: as §7
Enterococcus faecium [32] = assay: Bactericidal activity against Vancomycin/teicoplanin resistant Enterococcus faecium SI-759 assessed as reduction in microbial growth measured after 18 hrs by CLSI based broth microdilution method; format: functional
Enterococcus faecium [33] = assay: Antibacterial activity against Vancomycin resistant Enterococcus faecium SI-1831 assessed as reduction in microbial growth measured after 18 hrs by CLSI based broth microdilution method; format: functional; how it was run: as §7
Enterococcus faecium [34] = assay: Bactericidal activity against Vancomycin resistant Enterococcus faecium SI-1831 assessed as reduction in microbial growth measured after 18 hrs by CLSI based broth microdilution method; format: functional
Enterococcus faecium [35] = assay: Antibacterial activity against Vancomycin resistant Enterococcus faecium SI-3856B assessed as reduction in microbial growth measured after 18 hrs by CLSI based broth microdilution method; format: functional; how it was run: as §7
Enterococcus faecium [36] = assay: Bactericidal activity against Vancomycin resistant Enterococcus faecium SI-3856B assessed as reduction in microbial growth measured after 18 hrs by CLSI based broth microdilution method; format: functional

Compound | IC50 [1] | CC50 [2] [µM] | CC50 [3] [µM] | MIC (Bacillus subtilis [4]) [µg/mL] | MIC (Enterococcus faecalis [5]) [µg/mL] | MIC (Streptococcus pyogenes [6]) [µg/mL] | MIC (Staphylococcus aureus [7]) [µg/mL] | MAC (Escherichia coli [8]) [µg/mL] | MAC (Klebsiella pneumoniae) [µg/mL] | MAC (Acinetobacter baumannii [9]) [µg/mL] | MAC (Pseudomonas aeruginosa [10]) [µg/mL] | MAC (Escherichia coli [11]) [µg/mL] | MAC (Acinetobacter baumannii [12]) [µg/mL] | MAC (Pseudomonas aeruginosa [13]) [µg/mL] | EC50 (rhinovirus A16 [16]) [µM] | EC50 (rhinovirus A16 [17]) [µM] | IC50 (rhinovirus A16 [18]) [µM] | IC50 (enterovirus D68) [µM] | IC50 (Zika virus) [µM] | also measured
O=C(Nc1nc(C(F)(F)F)c(-c2csc(Nc3cccc(C(F)(F)F)c3)n2)s1)c1ccccc1 | Not Active | > 50 | 35.9 | > 32 | > 32 | > 32 | > 32 | 2 | 64 | 8 | >64 | 1 | 0.06 | 16 | 1.04 | 4.32 | 0.49 | 1.11 | 4.62 | Activity (rhinovirus A16 [14]): Active; Activity (rhinovirus A16 [15]): Active
CCOC(=O)/C=C/[C@H](C[C@@H]1CCNC1=O)NC(=O)[C@@H](CC(=O)[C@@H](NC(=O)c1cc(C)on1)C(C)C)Cc1ccc(F)cc1 [RUPINTRIVIR] |  |  |  |  |  |  |  |  |  |  |  |  |  |  | 0.014 | 0.005 |  |  |  | EC50 (rhinovirus A16 [18]): 0.002 µM
CC(C)(C)C(=O)Nc1nc(C(F)(F)F)c(-c2csc(Nc3cccc(C(F)(F)F)n3)n2)s1 | Not Active | 31.8 | 46 | 8 | 8 | 8 | 32 | 2 | 2 | 4 | >64 | 1 | 0.06 | 64 |  |  | 9.02 | 6.74 | 6.9 | MBC (Bacillus subtilis [19]): 16 µg/mL; MBC (Enterococcus faecalis [20]): 16 µg/mL; MBC (Streptococcus pyogenes [21]): 8 µg/mL; MBC (Staphylococcus aureus [22]): > 32 µg/mL; MIC (Staphylococcus aureus [23]): 16 µg/mL; MBC (Staphylococcus aureus [24]): > 64 µg/mL; MIC (Staphylococcus warneri [25]): > 64 µg/mL; MBC (Staphylococcus warneri [26]): > 64 µg/mL; MIC [27]: > 64 µg/mL; MBC [28]: > 64 µg/mL; MIC [29]: > 64 µg/mL; MBC [30]: > 64 µg/mL; MIC (Enterococcus faecium [31]): 64 µg/mL; MBC (Enterococcus faecium [32]): > 64 µg/mL; MIC (Enterococcus faecium [33]): > 64 µg/mL; MBC (Enterococcus faecium [34]): > 64 µg/mL; MIC (Enterococcus faecium [35]): > 64 µg/mL; MBC (Enterococcus faecium [36]): > 64 µg/mL
